# Reference: publication PMC11541586 (Communications Biology, 2024)
# Experiments:
# human LPA1 = human LPA1 (Homo sapiens, UniProt Q92633); test: NanoBiT-G-protein dissociation assay; assay type: cell-based
# Summary of the method: (§1)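 Human LPA1 (N-terminal FLAG-tagged, wild type or point mutant) is co-transfected into HEK293T cells with LgBiT-Gαi1, untagged Gβ1 and SmBiT-Gγ2 C68S. After 1 d, cells are resuspended in HBSS with 0.01% fatty-acid-free BSA and loaded with coelenterazine for 2 h.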
# CNRs = test: NanoBiT-G-protein dissociation assay for CNRs; assay type: cell-based, human
# human LPA1 L278A mutant = human LPA1 L278A mutant (Homo sapiens, UniProt Q92633, L278A); test: NanoBiT-G-protein dissociation assay, LPA1 L278A mutant; assay type: cell-based
# Summary of the method: as §1
# human LPA1 W210A mutant = human LPA1 W210A mutant (Homo sapiens, UniProt Q92633, W210A); test: NanoBiT-G-protein dissociation assay, LPA1 W210A mutant; assay type: cell-based
# Summary of the method: as §1
# human LPA1 W271F mutant = human LPA1 W271F mutant (Homo sapiens, UniProt Q92633, W271F); test: NanoBiT-G-protein dissociation assay, LPA1 W271F mutant; assay type: cell-based
# Summary of the method: as §1
# FFAR4 = molecular target: T1, FFAR4 (Homo sapiens, UniProt Q5NUL3); test: NanoBiT-G-protein dissociation assay for FFAR4; assay type: cell-based; conditions: FFAR4 (b17 prints FFARs)
# T1 sequence (Q5NUL3 1-361): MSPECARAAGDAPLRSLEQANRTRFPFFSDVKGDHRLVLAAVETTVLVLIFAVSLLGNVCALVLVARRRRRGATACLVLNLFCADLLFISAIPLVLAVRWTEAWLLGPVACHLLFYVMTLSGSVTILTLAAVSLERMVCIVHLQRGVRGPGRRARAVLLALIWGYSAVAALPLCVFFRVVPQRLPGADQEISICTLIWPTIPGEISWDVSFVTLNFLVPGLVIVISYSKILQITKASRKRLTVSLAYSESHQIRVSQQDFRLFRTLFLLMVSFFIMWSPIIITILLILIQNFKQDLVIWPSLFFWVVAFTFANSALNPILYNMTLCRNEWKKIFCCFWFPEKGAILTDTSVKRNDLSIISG
# Chain of human LPA1 (Q92633 whole entry): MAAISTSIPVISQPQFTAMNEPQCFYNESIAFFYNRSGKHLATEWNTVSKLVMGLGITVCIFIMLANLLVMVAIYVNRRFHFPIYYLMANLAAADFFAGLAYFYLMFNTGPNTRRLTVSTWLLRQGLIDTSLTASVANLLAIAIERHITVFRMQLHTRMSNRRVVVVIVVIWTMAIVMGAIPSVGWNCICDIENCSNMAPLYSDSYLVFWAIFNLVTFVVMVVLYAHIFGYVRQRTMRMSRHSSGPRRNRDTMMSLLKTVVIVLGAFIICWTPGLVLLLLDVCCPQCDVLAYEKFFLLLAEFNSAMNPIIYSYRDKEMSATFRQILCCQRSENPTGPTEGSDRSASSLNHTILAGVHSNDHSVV
# Chain of human LPA1 L278A mutant (Q92633 whole entry L278A): as the sequence (Q92633 whole entry) above, with L278A counted along it
# Chain of human LPA1 W210A mutant (Q92633 whole entry W210A): as the sequence (Q92633 whole entry) above, with W210A counted along it
# Chain of human LPA1 W271F mutant (Q92633 whole entry W271F): as the sequence (Q92633 whole entry) above, with W271F counted along it
smiles,measurement,setting,value
"CCc1oc2c([C@H](CO)N(CC)CC)cccc2c1C [CpY, (2R)-2-(diethylamino)-2-(2-ethyl-3-methyl-benzofuran-7-yl)ethanol]",EC50,"human LPA1; EC50, WT LPA1",0.95 nM
same,Emax relative to LPA,human LPA1; compared with LPA,1.5 fold
same,agonistic activity (EC50) relative to LPA,human LPA1; compared with LPA,20 fold
same,effect on receptor,CNRs,no activity
same,response of mutant compared with wild type,human LPA1 L278A mutant,reduced the activity
same,response of mutant compared with wild type,human LPA1 W210A mutant,responsive
same,response of mutant compared with wild type,human LPA1 W271F mutant,reduction in response
same,effect on receptor,FFAR4,no activity
